According to ChEMBL document CHEMBL1121448, “Adrenergic receptor agonists. Benzofuranylethanolamines” (1980):

Experiments:
Felis catus = species: Felis catus; test: Intrinsic activity as percentage of heart rate (HR max) in cat was determined; assay type: functional
Summary of the method: (§1)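 Reserpinized, bilaterally vagotomized cats, pentobarbital-anesthetized (30 mg/kg ip, then 0.1 (mg/min)/kg infusion), artificially ventilated. Heart rate was recorded by cardiotachograph from carotid pressure. Hind-leg vascular resistance was read as perfusion pressure under constant-flow autoperfusion. Test compound was infused iv into the femoral vein for 10 min at 1.0 mL/min, in five stepwise raised concentrations.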

[1] = target: Beta-1 adrenergic receptor (Homo sapiens) (UniProt P08588); test: Tested for agonistic effect on heart rate against beta-1 adrenergic receptor in cat; assay type: functional, tissue-based; settings: Felis catus, target entry is the homologue from another species; summary of the method: as §1
Chain of Beta-1 adrenergic receptor (Homo sapiens) (P08588 whole entry, looked up): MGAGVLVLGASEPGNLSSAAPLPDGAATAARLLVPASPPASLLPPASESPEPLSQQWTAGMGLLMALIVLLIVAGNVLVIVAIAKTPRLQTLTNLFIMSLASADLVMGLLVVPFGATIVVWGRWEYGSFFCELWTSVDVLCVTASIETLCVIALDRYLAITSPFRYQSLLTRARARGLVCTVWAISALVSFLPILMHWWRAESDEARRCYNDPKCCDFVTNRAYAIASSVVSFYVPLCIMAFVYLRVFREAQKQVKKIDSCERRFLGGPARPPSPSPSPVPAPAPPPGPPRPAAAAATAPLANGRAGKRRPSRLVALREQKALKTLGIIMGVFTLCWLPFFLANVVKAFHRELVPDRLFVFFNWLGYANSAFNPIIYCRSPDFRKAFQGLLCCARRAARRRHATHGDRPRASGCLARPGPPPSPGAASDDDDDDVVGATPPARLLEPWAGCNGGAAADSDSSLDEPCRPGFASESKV

[2] = target: Beta-2 adrenergic receptor (Homo sapiens) (UniProt P07550); test: Tested for agonistic effect on peripheral vascular resistance (PR) against beta 2 adrenergic receptor in cat; assay type: functional; settings: Felis catus; target entry is the homologue from another species; summary of the method: as §1
Chain of Beta-2 adrenergic receptor (Homo sapiens) (P07550 whole entry, looked up): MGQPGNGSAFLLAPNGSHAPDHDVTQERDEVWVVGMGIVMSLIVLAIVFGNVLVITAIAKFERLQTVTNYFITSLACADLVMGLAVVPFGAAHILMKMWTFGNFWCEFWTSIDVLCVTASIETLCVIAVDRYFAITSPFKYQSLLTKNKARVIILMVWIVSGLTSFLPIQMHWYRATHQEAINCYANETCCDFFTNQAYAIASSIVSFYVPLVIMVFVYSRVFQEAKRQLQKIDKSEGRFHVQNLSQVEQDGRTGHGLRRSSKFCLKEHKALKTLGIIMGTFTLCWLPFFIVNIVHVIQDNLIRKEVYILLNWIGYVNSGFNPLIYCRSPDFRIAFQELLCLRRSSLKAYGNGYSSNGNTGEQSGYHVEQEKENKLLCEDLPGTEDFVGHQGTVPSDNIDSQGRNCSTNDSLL

[3] = target: Beta-1 adrenergic receptor (Homo sapiens) (UniProt P08588); test: Tested for antagonistic effect on heart rate against beta-1 adrenergic receptor in cat; assay type: functional, tissue-based; settings: Felis catus, target entry is the homologue from another species; summary of the method: as §1
[4] = target: Beta-2 adrenergic receptor (Homo sapiens) (UniProt P07550); test: Tested for agonistic effect on peripheral vascular resistance (PR) against beta-2 adrenergic receptor in cat; assay type: functional; settings: Felis catus; target entry is the homologue from another species; summary of the method: as §1

| KB [2] [µM/kg] | KB [4] [µM/kg] | SMILES | HR (Felis catus) [%] | KA [1] [µM/kg] | KB [3] [µM/kg] |
| --- | --- | --- | --- | --- | --- |
| 4.73 | – | CC(C)NCC(O)c1cc2ccc(O)cc2o1 (stereo not given) | 27 | 1.65 | 4.8 |
| – | – | CC(C)NC[C@H](O)COc1ccc(O)cc1 [PRENALTEROL] | 80 | 0.025 | – |
| – | 1.12 | CC(C)NCC(O)c1cc2cc(O)ccc2o1 (stereo not given) | 80 | 0.21 | 0.34 |
